Laboratory results: ChEMBL document CHEMBL4699593, “Identification of 2,4-Disubstituted Imidazopyridines as Hemozoin Formation Inhibitors with Fast-Killing Kinetics and In Vivo Efficacy in the Plasmodium falciparum NSG Mouse Model” (J Med Chem, 2020)
In brackets after ≈: the same amount, converted by molar mass.

Key:
[1] = AUC in Balb/c mouse administered orally; format: ADME; settings: in vivo, po
Procedure, shortened: (§1)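 Healthy Balb/c mice dosed i.v. or orally. Parameters come from non-compartmental analysis of compound concentration over time. […] Clearance is blood clearance (CL_b).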

[2] = Volume of distribution at steady state in Balb/C mouse at 2 mg/kg, iv by LC-MS/MS analysis; format: ADME, organism-based; settings: in vivo, read-out: Vdss
Procedure, shortened: (§2)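 Healthy Balb/c mice were given the compound i.v. or orally. Parameters come from non-compartmental analysis: AUC from 0 h to t_last, blood clearance, volume at steady state, terminal half-life, Tmax. Oral bioavailability F is derived from the i.v. and p.o. data.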

[3] = AUC (0 to t) in Balb/C mouse at 20 mg/kg, po by LC-MS/MS analysis; format: ADME, organism-based; parameters: dose 20 mg/kg; settings: in vivo; procedure, shortened: as §1
[4] = Cmax in Balb/C mouse at 20 mg/kg, po by LC-MS/MS analysis; format: ADME, organism-based; parameters: route oral, dose 20 mg/kg; settings: in vivo; procedure, shortened: as §1
[5] = Selectivity index, ratio of CC50 for cytotoxicity against CHO cells assessed as reduction in cell viability to IC50 for antiplasmodial activity against multidrug-sensitive Plasmodium falciparum NF54 assessed as reduction in parasite growth; format: toxicity, cell-based; settings: hamster, read-out: Ratio CC50/IC50
[6] = Terminal half life in Balb/C mouse at 20 mg/kg, po by LC-MS/MS analysis; format: ADME, organism-based; settings: in vivo, read-out: beta t1/2 (converted); procedure, shortened: as §2
[7] = Aqueous solubility of compound in phosphate buffer saline at pH 6.5 incubated for 20 hrs under shaking condition by shake-flask method based HPLC-DAD analysis; format: physicochemical; settings: phosphate buffered saline
Procedure, shortened: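 Equilibrium aqueous solubility was measured at pH 6.5 using a miniaturized shake-flask method.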

[8] = Tmax in Balb/C mouse at 20 mg/kg, po by LC-MS/MS analysis; format: ADME, organism-based; settings: in vivo; procedure, shortened: as §2
[9] = Intrinsic clearance in Balb/c mouse at 20 mg/kg, po by LC-MS/MS analysis; format: ADME, organism-based; settings: in vivo
[10] = Ratio of unbound average drug concentration in Balb/c mouse at 20 mg/kg, po measured at 24 hrs to IC50 for antiplasmodial activity against multidrug-sensitive Plasmodium falciparum NF54 asexual blood stage assessed as reduction in parasite growth after 72 hrs by LDH assay; format: organism-based; settings: in vivo
CHO = assay: Cytotoxicity against CHO cells assessed as reduction in cell viability by MTT assay; format: cell-based, Cricetulus griseus; settings: chinese hamster
Procedure, shortened: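 Cytotoxicity was measured in Chinese hamster ovary (CHO) cells and reported as CC50. The selectivity index is CC50 divided by NF54 IC50.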

[11] = Oral bioavailability in Balb/C mouse at 20 mg/kg by LC-MS/MS analysis; format: ADME, organism-based; settings: in vivo; procedure, shortened: as §2
[12] = Cmax in Balb/C mouse at 2 mg/kg, iv by LC-MS/MS analysis; format: ADME, organism-based; parameters: route intravenous, dose 2 mg/kg; settings: in vivo; procedure, shortened: as §1
Plasmodium falciparum [13] = assay: Antiplasmodial activity against multidrug-resistant asexual blood stage Plasmodium falciparum K1 strain assessed as reduction in parasite growth after 72 hrs by NBT reagent based LDH assay; format: functional, organism-based; settings: K1, 72 h
Procedure, shortened: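 Asexual blood-stage K1 (multidrug-resistant) parasites were read out by the parasite lactate dehydrogenase (pLDH) assay. […] Most individual values varied less than 2× (maximum 3×).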

[14] = Terminal half life in Balb/C mouse at 2 mg/kg, iv by LC-MS/MS analysis; format: ADME, organism-based; settings: in vivo, read-out: beta t1/2 (converted); procedure, shortened: as §2
Plasmodium falciparum [15] = assay: Antiplasmodial activity against multidrug-sensitive asexual blood stage Plasmodium falciparum NF54 strain assessed as reduction in parasite growth after 72 hrs by NBT reagent based LDH assay; format: functional, organism-based; settings: NF54, 72 h
[16] = Clearance in Balb/C mouse blood at 2 mg/kg, iv by LC-MS/MS analysis; format: ADME, organism-based; settings: whole blood; procedure, shortened: as §1
[17] = AUC (0 to t) in Balb/C mouse at 2 mg/kg, iv by LC-MS/MS analysis; format: ADME, organism-based; parameters: dose 2 mg/kg; settings: in vivo; procedure, shortened: as §1
[18] = AUC (0 to t) in Balb/C mouse at 5 mg/kg, po by LC-MS/MS analysis; format: ADME, organism-based; parameters: dose 5 mg/kg; settings: in vivo; procedure, shortened: as §1
[19] = Tmax in Balb/C mouse at 5 mg/kg, po by LC-MS/MS analysis; format: ADME, organism-based; settings: in vivo; procedure, shortened: as §2
[20] = Ratio of unbound average drug concentration in Balb/c mouse at 5 mg/kg, po measured at 24 hrs to IC50 for antiplasmodial activity against multidrug-sensitive Plasmodium falciparum NF54 asexual blood stage assessed as reduction in parasite growth after 72 hrs by LDH assay; format: organism-based; settings: in vivo
[21] = Oral bioavailability in Balb/C mouse at 5 mg/kg by LC-MS/MS analysis; format: ADME, organism-based; settings: in vivo; procedure, shortened: as §2
[22] = Cmax in Balb/C mouse at 5 mg/kg, po by LC-MS/MS analysis; format: ADME, organism-based; parameters: route oral, dose 5 mg/kg; settings: in vivo; procedure, shortened: as §1
[23] = Terminal half life in Balb/C mouse at 5 mg/kg, po by LC-MS/MS analysis; format: ADME, organism-based; settings: in vivo, read-out: beta t1/2 (converted); procedure, shortened: as §2
[24] = Tmax in Balb/C mouse at 10 mg/kg, po by LC-MS/MS analysis; format: ADME, organism-based; settings: in vivo; procedure, shortened: as §2
[25] = Cmax in Balb/C mouse at 10 mg/kg, po by LC-MS/MS analysis; format: ADME, organism-based; parameters: route oral, dose 10 mg/kg; settings: in vivo; procedure, shortened: as §1
[26] = Terminal half life in Balb/C mouse at 10 mg/kg, po by LC-MS/MS analysis; format: ADME, organism-based; settings: in vivo, read-out: beta t1/2 (converted); procedure, shortened: as §2
[27] = Oral bioavailability in Balb/C mouse at 10 mg/kg by LC-MS/MS analysis; format: ADME, organism-based; settings: in vivo; procedure, shortened: as §2
[28] = AUC (0 to t) in Balb/C mouse at 10 mg/kg, po by LC-MS/MS analysis; format: ADME, organism-based; parameters: dose 10 mg/kg; settings: in vivo; procedure, shortened: as §1
[29] = Ratio of unbound average drug concentration in Balb/c mouse at 10 mg/kg, po measured at 24 hrs to IC50 for antiplasmodial activity against multidrug-sensitive Plasmodium falciparum NF54 asexual blood stage assessed as reduction in parasite growth after 72 hrs by LDH assay; format: organism-based; settings: in vivo
[30] = target: Voltage-gated inwardly rectifying potassium channel KCNH2 (Homo sapiens, UniProt Q12809); assay: Inhibition of human ERG by patch clamp method
Chain of Voltage-gated inwardly rectifying potassium channel KCNH2 (Q12809 whole entry, the tested form may be a part): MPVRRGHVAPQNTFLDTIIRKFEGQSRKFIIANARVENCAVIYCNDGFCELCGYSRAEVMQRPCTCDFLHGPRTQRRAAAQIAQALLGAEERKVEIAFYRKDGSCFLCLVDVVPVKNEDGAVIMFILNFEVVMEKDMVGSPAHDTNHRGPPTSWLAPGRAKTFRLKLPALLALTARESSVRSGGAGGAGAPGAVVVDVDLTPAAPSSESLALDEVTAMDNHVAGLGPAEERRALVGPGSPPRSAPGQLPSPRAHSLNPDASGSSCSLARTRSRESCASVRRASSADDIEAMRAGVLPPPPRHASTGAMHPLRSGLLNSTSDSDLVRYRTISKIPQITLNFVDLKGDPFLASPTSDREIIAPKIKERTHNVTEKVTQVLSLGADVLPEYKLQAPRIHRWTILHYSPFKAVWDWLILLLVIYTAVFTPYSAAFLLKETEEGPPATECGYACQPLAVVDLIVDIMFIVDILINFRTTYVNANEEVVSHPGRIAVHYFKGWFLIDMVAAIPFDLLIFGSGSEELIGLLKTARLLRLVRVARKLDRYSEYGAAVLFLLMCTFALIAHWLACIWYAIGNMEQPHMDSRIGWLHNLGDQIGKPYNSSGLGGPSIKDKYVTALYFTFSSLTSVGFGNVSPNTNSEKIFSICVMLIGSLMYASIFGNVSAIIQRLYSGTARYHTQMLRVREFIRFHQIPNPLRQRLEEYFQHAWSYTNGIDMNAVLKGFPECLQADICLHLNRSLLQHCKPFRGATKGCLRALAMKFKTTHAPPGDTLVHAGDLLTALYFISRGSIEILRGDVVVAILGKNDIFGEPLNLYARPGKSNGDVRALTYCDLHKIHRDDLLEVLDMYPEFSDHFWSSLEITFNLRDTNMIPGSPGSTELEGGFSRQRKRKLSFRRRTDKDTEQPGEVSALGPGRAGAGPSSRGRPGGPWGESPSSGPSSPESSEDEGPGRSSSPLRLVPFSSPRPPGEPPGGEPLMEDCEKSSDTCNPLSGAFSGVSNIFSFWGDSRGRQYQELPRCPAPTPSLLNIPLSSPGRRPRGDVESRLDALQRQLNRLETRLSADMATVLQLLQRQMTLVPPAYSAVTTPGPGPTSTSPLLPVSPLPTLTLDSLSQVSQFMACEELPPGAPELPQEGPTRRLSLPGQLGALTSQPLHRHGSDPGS

[31] = Selectivity ratio of IC50 for antiplasmodial activity against luciferase-expressing Plasmodium berghei sporozoites liver stage infected in human HepG2 cells expressing GFP-CD81 fusion protein to IC50 for antiplasmodial activity against multidrug-sensitive Plasmodium falciparum NF54; format: functional
Plasmodium berghei = assay: Antiplasmodial activity against luciferase-expressing Plasmodium berghei sporozoites liver stage infected in human HepG2 cells expressing GFP-CD81 fusion protein incubated for 48 hrs by luciferase reporter gene based bioluminescence assay; format: functional, organism-based; settings: HepG2, 48 h
Procedure, shortened: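 Liver-stage activity was measured in vitro with rodent P. berghei sporozoites. Values are the mean of 3 technical replicates from the luciferase assay; individual values varied less than 2×.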

Plasmodium falciparum [32] = assay: Antiplasmodial activity against late stage (IV/V) Plasmodium falciparum NF54 gametocytes at 5 uM incubated for 48 hrs under hypoxia condition by luciferase reporter gene assay relative to control; format: functional
Plasmodium falciparum [33] = assay: Antiplasmodial activity against early stage (I to III) Plasmodium falciparum NF54 gametocytes incubated for 48 hrs under hypoxia condition by luciferase reporter gene assay; format: functional, organism-based; settings: NF54, 48 h

| SMILES | Vd [2] [L/kg] | AUCt [3] [µM·min] | Cmax [4] [nM] | selectivity ratio [5] | half-life [6] [min] | solubility thermodynamic at 20 h [7] [µM] | Tmax [8] [h] | Ratio [10] | CC50 (CHO) [µM] | bioavailability [11] [%] | Cmax [12] [nM] | IC50 (Plasmodium falciparum [13]) [nM] | half-life [14] [min] | IC50 (Plasmodium falciparum [15]) [nM] | clearance [16] [mL/min/kg] | AUCt [17] [µM·min] | other results |
| --- | --- | --- | --- | --- | --- | --- | --- | --- | --- | --- | --- | --- | --- | --- | --- | --- | --- |
| CS(=O)(=O)c1ccc(-c2cnc(N)c(-c3ccc(C(F)(F)F)nc3)c2)cc1 [MMV-048] |  |  |  |  |  |  |  |  |  |  |  |  |  |  |  |  | AUC [1]: 465 µM·h |
| CN1CCC(N2CCN(c3nccc4[nH]c(-c5ccc(F)c(F)c5)nc34)CC2)CC1 | 4.3 | 398 | 1100 | 460 | 648 | 200 (≈ 82.5 µg/mL) | 2.3 | 0.9 | 33 | 11 | 1700 | 260 | 492 | 71 | 11.4 | 406 | CL [9]: 54 mL/min/kg |
| CN1CCN(c2nccc3nc(-c4ccc(F)c(F)c4)[nH]c23)CC1 | 9 |  |  |  |  | 130 (≈ 42.8 µg/mL) |  |  |  |  | 1000 | 500 | 354 | 240 | 27.3 | 215 | AUCt [18]: 195 µM·min; Tmax [19]: 42 min; Ratio [20]: 0.1; bioavailability [21]: 36%; Cmax [22]: 1100 nM; half-life [23]: 324 min |
| CN1CCN(CC2CCN(c3cncc4[nH]c(-c5cc(F)cc(F)c5)nc34)CC2)CC1 | 51 |  |  |  |  | 125 (≈ 53.3 µg/mL) |  |  | 46 |  | 100 | 330 | 414 | 130 | 71.8 | 58 | Tmax [24]: 3.5 h; Cmax [25]: 400 nM; half-life [26]: 294 min; bioavailability [27]: 73%; AUCt [28]: 214 µM·min; Ratio [29]: 0.3 |
| Fc1ccc(-c2nc3c(N4CCC(CN5CCOCC5)CC4)nccc3[nH]2)cc1F | 20 | 2070 | 3700 | 690 | 810 | 85 (≈ 35.1 µg/mL) | 0.7 | 4.6 | 35 | 83 | 300 | 120 | 1550 | 51 | 19.6 | 250 | IC50 [30]: ≤ 3 µM; Ratio IC50 [31]: <=6; IC50 (Plasmodium berghei): 290 nM; inhibition at 5 µM (Plasmodium falciparum [32]): 0%; IC50 (Plasmodium falciparum [33]): 1300 nM |
